Sampled rows, rich in hits. Any-hit rate of the full collection: about 0.9%.
MT1-MMP act inh: blocks activation of human MT1-MMP; GFP/RFP ratio change, % at 20 µM; 0.061% of 360,000 active; HT1080 RFP-PRO-GFP cells, GFP/RFP ratio fluorescence, overnight; percent of plate control window, DMSO zero;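 active means GFP/RFP ratio change of at least 30% with cell ATP level not reduced by more than half and red fluorescence within 50% of control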
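Read-out: GFP/RFP fluorescence ratio; Test system: RFP-PRO-GFP reporter HT1080 cells; Compound dosing: single-point 20 µM compound, 1% DMSO; Times: overnight compound exposure at 37 °C.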
DDE Tn7 FP inh: inhibitors of Tn7 peptide binding to human fibrin DD(E); FP displacement of FITC-Tn7 peptide from fibrin DD(E); 0% = median of compound wells per plate; inhibition, % at 8.3 µM; 0.13% of 370,000 active; AID 720508;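 active means inhibition above the mean of compounds falling within the control limits plus 3 SD of them, cut at about 14% in these data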;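 further: 0% = plate median of compound wells and 100% = 10 µM Aha-Tn7 peptide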
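Assay system: Fibrin-DD(E) protein isolated from polymerized human fibrin clots; read-out basis: percent inhibition; medium: Tris/NaCl/CaCl2 buffer, pH 7.8; signal: FP measurement; incubation: 10 min plus 3 h, room temperature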
DAGLB inhibitor: blocks human DAGLB lipase activity; Q8NCG7; HEK293T DAGLB membrane lysate, EnzChek fluorogenic substrate; inhibition, % at 5.17 µM; 0.059% of 340,000 active; AID 504411; in the data active means inhibition above about 34%;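 further: 0% = enzyme with vehicle and 100% = wells lacking enzyme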
Target sequence (Q8NCG7 whole entry, looked up): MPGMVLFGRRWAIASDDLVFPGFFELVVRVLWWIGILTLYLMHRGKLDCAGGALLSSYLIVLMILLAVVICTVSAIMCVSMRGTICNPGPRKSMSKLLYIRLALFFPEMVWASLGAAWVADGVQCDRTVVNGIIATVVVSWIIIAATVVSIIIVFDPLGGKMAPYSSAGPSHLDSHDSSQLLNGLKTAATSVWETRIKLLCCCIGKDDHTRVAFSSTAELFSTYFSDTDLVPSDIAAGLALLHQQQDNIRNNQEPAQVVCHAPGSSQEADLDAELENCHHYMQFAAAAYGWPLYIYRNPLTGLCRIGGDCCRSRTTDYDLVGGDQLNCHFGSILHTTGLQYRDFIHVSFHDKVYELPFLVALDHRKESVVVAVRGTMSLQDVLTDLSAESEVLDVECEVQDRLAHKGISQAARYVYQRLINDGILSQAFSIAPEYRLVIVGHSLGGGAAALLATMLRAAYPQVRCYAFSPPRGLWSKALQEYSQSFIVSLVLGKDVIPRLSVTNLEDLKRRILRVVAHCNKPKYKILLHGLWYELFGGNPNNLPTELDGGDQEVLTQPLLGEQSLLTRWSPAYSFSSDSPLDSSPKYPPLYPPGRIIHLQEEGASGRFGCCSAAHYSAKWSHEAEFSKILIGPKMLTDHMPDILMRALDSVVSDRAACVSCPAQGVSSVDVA
SKN-1 block: inhibitors of C. elegans SKN-1; C. elegans VP596 Pgst-4::GFP/RFP ratio, acrylamide-induced, 24 h; AID 624304; 0.49% of 360,000 active; inhibition, % at 21.8 µM;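 active means interference check ratio from 0.5 to 1.5 plus GFP to RFP signal ratio inhibition reaching or exceeding a fixed threshold, cut at about 30% in these data, passing the limit was not always enough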
PolyA inhibitor: blocks polyadenylation in yeast reporter cells; S. cerevisiae SKY197-pL101 polyadenylation reporter, beta-gal luminescence; efflux-impaired pdr1/pdr3 knockout yeast; score 100 = 6 SD above DMSO; activity score, % at 12 µM; 0.02% of 300,000 active;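 active means lowest replicate activity score at least 50, where 100 means six control SD above control mean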;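 further: yeast exposed to compound for 9 h at 30 °C; higher score means more reporter readthrough which indicates perturbed polyadenylation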
DDE Tn6 FP inh: disrupts Tn6 cyclic peptide binding to fibrin D-Dimer-E complex | P02675 | inhibition, % at 8.3 µM | Fibrin DD(E) TRITC-Tn6 fluorescence polarization displacement | 0.21% of 370,000 active | AID 720509;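 active means inhibition above a per-campaign cutoff: mean of compounds within control limits plus 3 SD, cut at about 15% in these data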;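 further: 0% = median of all compound wells on the plate and 100% = blocking peptide control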
* hit, by the source's call; u = inconclusive; x = not tested or not shown.

SMILES	MT1-MMP act inh	DDE Tn7 FP inh	DAGLB inhibitor	SKN-1 block	PolyA inhibitor	DDE Tn6 FP inh
CCC(=O)OC1(C)C(=O)C=C2C=C(CCCC(=O)OC)OC=C2C1=O (centres undefined)	-3	2	-4	28	u	7
Cn1c(=Nc2ccc(N3CCOCC3)cc2)ccc2ccccc21	-7	-3	-1	6	-13	-4
CCC(C)(C)n1nnnc1C(C(C)C)N(CCCO)Cc1cc2cc(C)ccc2[nH]c1=O (centres undefined)	-5	-6	1	44*	21	10
O=C1C=C(c2ccccc2)OC(=O)C1C(=O)c1ccccc1 (centres undefined)	2	0	-5	-2	121*	4
COC(=O)[C@]12C[C@H](CC(=O)NCC34CC5CC(CC(C5)C3)C4)C(=O)N(Cc3ccco3)C1=C[C@H](COCc1ccccc1)O[C@@H]2C	x	4	x	x	x	1
CC(COc1cccc(Br)c1)CN1CCC(C(O)(c2ccccc2)c2ccccc2)CC1 (centres undefined)	x	-1	x	x	x	-8
Cc1[nH]c2ccccc2c1Cc1n[nH]c(=S)n1C	3	-1	0	9	-7	3
COCCN(C(=O)c1ccc(-c2ccc(Cl)cc2)o1)c1c(N)n(CC(C)C)c(=O)[nH]c1=O	-2	0	2	2	x	-3
O=c1cc(-c2ccccc2Cl)c2c([nH]1)CCC2	-6	-2	-1	67*	0	2
NC(=NC(=O)c1ccc(OCC(F)(F)F)nc1)c1ccccc1	2	6	-9	38*	-11	6
CCc1ccc(NCc2nc(-c3ccccc3)no2)cc1	8	-6	-11	42*	-12	-4
c1ccc2sc(SCc3ccc(-c4nnco4)cc3)nc2c1	2	-9	-2	54*	-15	-3
COc1ccc2c(c1)C[C@@H](CON1C(C)(C)CCCC1(C)C)N2S(=O)(=O)c1ccc(C)cc1	x	-6	x	x	x	2
Clc1ccc(CSc2nccn2Cc2ccccc2)cc1	-7	3	-4	38*	-15	-1
FC(F)(F)c1nc2ccccc2nc1N/N=C\c1ccccc1	7	6	18	37*	-8	1
Nc1cc(C(=O)O)c(N)c2c1C(=O)c1ccccc1C2=O	2	x	24	43*	8	x
O=C(C1CCCN1S(=O)(=O)c1ccccc1[N+](=O)[O-])N1CCc2ccccc2C1 (centres undefined)	x	0	x	x	x	1
Cc1ccsc1C=Nc1ccc(O)cc1	9	x	7	28*	-3	x
COc1ccc(NS(=O)(=O)c2ccc3nc(COc4cccc5ccccc45)[nH]c3c2)cc1	2	5	-2	18	-18	6
Cc1cccc(-n2nc3c(c2NC(=O)C2CC2)CS(=O)(=O)C3)c1C	0	7	1	35*	2	3
O=C(Nc1cccnc1)c1c(O)c2cccc3c2n(c1=O)CC3	-5	5	-1	38*	-2	-8
O=C(NCC1CC1(Cl)Cl)Nc1ccc(Cl)c(Cl)c1 (centres undefined)	-2	7	-8	56*	6	5
CSc1c(C#N)c(N)c(C#N)c2c1COC(C)(C)C2	-2	0	1	41*	-2	0
O=C(OCc1ccc(CSc2nnc(-c3cccc4ccccc34)o2)cc1)c1ccc(F)cc1	x	-1	x	x	x	3
CC(=O)CC[C@@H]1CC[C@]2(CCCN(C(=O)c3ccno3)C2)O1	x	5	x	x	x	-1
SMILES	MT1-MMP act inh	DDE Tn7 FP inh	DAGLB inhibitor	SKN-1 block	PolyA inhibitor	DDE Tn6 FP inh
COc1cccc(NC(=O)NNC(=O)c2ccc3c(c2)NC(=O)C(C)(C)O3)c1	3	-5	2	40*	4	-3
O=C(/C=C/Nc1ccc(F)cc1F)c1cccs1	-6	-5	-7	60*	3	-2
CC(=O)CC[C@@H]1CC[C@]2(CCCN(S(C)(=O)=O)C2)O1	x	-2	x	x	x	3
O=C(N/N=C/c1ccc(C(=O)O)cc1)C(=O)N1CCCCCC1	0	7	-5	12	-11	4
O=[N+]([O-])c1ccc(Oc2ccc(F)cc2)c2ccncc12	-13	1	0	36*	-26	5
O=C(CSc1nnc(-c2ccccc2)n1-c1ccccc1)Nc1ccccc1-c1ccccc1	x	-6	x	x	x	0
Cc1ccc(C)c(-n2c(CNC(=O)c3ccco3)nnc2SCC(=O)Nc2nnc(C)s2)c1	3	0	2	8	-27	-1
COc1ccccc1-n1cc([C@@H]2C[C@H]3CN(c4ccccc4)C(=O)[C@]34CCCN24)cn1	-29	2	x	40*	4	-3
Cc1ccc(-n2nc3cc(C)c(N)cc3n2)cc1	-8	0	0	22	-1	-5
Clc1ccc(-c2nnc(-c3ccccc3)o2)cn1	-2	-6	-2	42*	9	-1
CCOC(=O)Cn1cc(CN2C(C(=O)OC)CN(Cc3ccc(OC)cc3)CCS2(=O)=O)nn1 (centres undefined)	x	1	x	x	x	1
Fc1ccc(Oc2nnnn2-c2ccccc2)cc1	0	-1	-2	7	-15	-5
Cc1oc2ccc(O)cc2c1C(=O)c1ccc([N+](=O)[O-])cc1	-4	-2	-3	15	-12	-5
O=C(/C=C\c1ccco1)Nc1nc(-c2ccc3ccccc3c2)cs1	-11	5	-1	39*	7	-9
O=C(COC(=O)[C@@H]1CCCN1C(=O)c1cccs1)NCCc1ccccc1	-4	3	7	36*	11	9
C=CCn1c(N)c(C(=O)Nc2ccc(C)c(C)c2)c2nc3ccccc3nc21	-5	-4	-3	40*	-4	-2
CN(C)CCNc1ncnc2c1sc1nc(N3CCCC3)c3c(c12)CC(C)(C)OC3	8	7	1	50*	5	0
O=c1c2ccccc2ncn1-c1ccc(Cl)cc1Cl	-3	-3	x	35*	-7	-10
CCOC(=O)c1ccccc1N/C=C/C(=O)c1cccs1	9	2	-4	22	-47	6
Cc1ccc2c(c1)C(CS(=O)(=O)NCc1ccc(F)cc1)NC2 (centres undefined)	x	5	x	x	x	7
C=Cc1ccc(C(=O)N(Cc2ccc(F)cc2)C(C(=O)N(C)C2CCCC2)c2ccc(OC)c(OC)c2)cc1 (centres undefined)	x	7	x	x	x	-2
CC(C1CC1)N(Cc1ccccc1)C(=O)NC(=O)c1cccc(F)c1 (centres undefined)	0	-1	0	-1	-4	0
C[C@H](O)[C@@H]1CN2CCc3c([nH]c4cccc(-c5ccccc5)c34)[C@@H]2C[C@@H]1N(C)C(=O)C1CCCCC1	x	-14	x	x	x	-2
CCOc1cc(CNC2CCCC2)cc(Cl)c1OCc1ccc(F)cc1	-14	-7	-1	75*	-3	-1
O=C(O)CCc1ccc(-c2ccccc2)n1NC(=O)c1ccco1	2	-1	1	39*	21	12
O=c1ccc2cc(S(=O)(=O)N3CCN(c4cc(Cl)ccc4Cl)CC3)ccc2o1	-5	-8	-6	13	-11	-1

Assay outcomes as filed in PubChem.
